Values after ≈ are worked out from the molar mass of the structure shown.
Columns and labels:
HUVEC = assay: Antiproliferative activity against HUVEC after 72 hrs by using methylene blue staining; assay type: cell-based; details: human
Procedure, shortened: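 HUVEC in culture medium with ultraglutamine, gentamicin, 10% heat-inactivated FBS, 37 °C. Harvested in log phase by trypsinization; about 10,000 cells/well. Compounds in DMSO, diluted in DMEM, incubated 72 h at 37 °C, 5% CO2. Cells then glutaraldehyde-fixed, stained with 0.05% methylene blue for 15 min, eluted with 0.33 N HCl, OD 660 nm. GI50 taken at 50% intersection versus untreated control.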

Mycobacterium avium [1] = assay: Antimycobacterial activity against Mycobacterium avium CNCTC My 330/88 after 21 days by microdilution method; assay type: functional; details: CNCTC My 330/88, 504 h
Procedure, shortened: (§1)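 MIC determined by a dilution micromethod. Strains came from the Czech National Collection of Type Cultures, Prague. Compounds were added to the medium as DMSO solutions. Each inoculum was also plated in parallel on Löwenstein–Jensen medium to check its sterility and growth. The M. avium strain is identical with ATCC 25291 and resistant to INH.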

[2] = tested on: Mycobacterium tuberculosis; assay: Antimycobacterial activity against Mycobacterium tuberculosis CNCTC My 331/88 after 14 days by microdilution method; assay type: functional; details: CNCTC My 331/88, 336 h; procedure, shortened: as §1
Mycobacterium kansasii [3] = assay: Antimycobacterial activity against Mycobacterium kansasii 6509/96 after 14 days by microdilution method; assay type: functional; details: for MIC: 6509/96, 336 h
Procedure, shortened: (§2)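 Dilution micromethod for MIC; compounds added to medium as DMSO solutions. Each strain also inoculated onto Löwenstein–Jensen medium to control inoculum sterility and growth. Strain 6509/96 is a clinical isolate; CNCTC strains from the Czech national type culture collection.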

Mycobacterium kansasii [4] = assay: Antimycobacterial activity against Mycobacterium kansasii CNCTC My 235/80 after 21 days by microdilution method; assay type: functional; details: CNCTC My 235/80, 504 h; procedure, shortened: as §2
[5] = tested on: Mycobacterium tuberculosis; assay: Antimycobacterial activity against Mycobacterium tuberculosis CNCTC My 331/88 after 21 days by microdilution method; assay type: functional; details: CNCTC My 331/88, 504 h; procedure, shortened: as §1
Mycobacterium avium [6] = assay: Antimycobacterial activity against Mycobacterium avium CNCTC My 330/88 after 14 days by microdilution method; assay type: functional; details: CNCTC My 330/88, 336 h; procedure, shortened: as §1
Mycobacterium kansasii [7] = assay: Antimycobacterial activity against Mycobacterium kansasii CNCTC My 235/80 after 14 days by microdilution method; assay type: functional; details: CNCTC My 235/80, 336 h; procedure, shortened: as §2
HeLa = assay: Cytotoxicity against human HeLa cells after 72 hrs by using methylene blue staining; assay type: functional, cell-based
Procedure, shortened: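 HeLa cells in RPMI 1640 with supplements, preincubated 48 h without compound. Compound dilutions were then applied to subconfluent monolayers for 72 h at 37 °C, 5% CO2. Cells were glutaraldehyde-fixed, stained with 0.05% methylene blue, eluted with 0.33 N HCl and read at OD 660 nm. CC50 taken at 50% intersection versus negative control.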

K562 = assay: Antiproliferative activity against human K562 cells after 72 hrs by celltiter-blue assay; assay type: functional, cell-based
Procedure, shortened: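 K-562 grown in RPMI 1640 with ultraglutamine, gentamicin, 10% heat-inactivated FBS at 37 °C; about 10,000 cells/well. Compounds dissolved in DMSO and diluted in DMEM, incubated 72 h at 37 °C, 5% CO2. Viability read by CellTiter-Blue resazurin reduction. GI50 taken where the dose-response curve crosses 50% of untreated control.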

Mycobacterium kansasii [8] = assay: Antimycobacterial activity against Mycobacterium kansasii 6509/96 after 21 days by microdilution method; assay type: functional; details: 6509/96, 504 h; procedure, shortened: as §2

| Compound | Activity (HUVEC) | MIC (Mycobacterium avium [1]) | MIC [2] | MIC (Mycobacterium kansasii [3]) | MIC (Mycobacterium kansasii [4]) | MIC [5] | MIC (Mycobacterium avium [6]) | MIC (Mycobacterium kansasii [7]) | Activity (HeLa) | Activity (K562) | MIC (Mycobacterium kansasii [8]) | Activity (Mycobacterium kansasii [3]) |
| --- | --- | --- | --- | --- | --- | --- | --- | --- | --- | --- | --- | --- |
| O=c1oc2ccc(Cl)cc2c(=O)n1Cc1ccccc1 | Toxic | 62.5 µM (≈ 18 µg/mL) | 62.5 µM (≈ 18 µg/mL) | 125 µM (≈ 36 µg/mL) | 62.5 µM (≈ 18 µg/mL) | 125 µM (≈ 36 µg/mL) | 32 µM (≈ 9.21 µg/mL) | 32 µM (≈ 9.21 µg/mL) | Toxic | Toxic | 125 µM (≈ 36 µg/mL) |  |
| S=c1oc2ccccc2c(=S)n1Cc1ccc(Cl)c(Cl)c1 |  | 0.5 µM (≈ 0.177 µg/mL) | 1 µM (≈ 0.354 µg/mL) | 4 µM (≈ 1.42 µg/mL) | 4 µM (≈ 1.42 µg/mL) | 2 µM (≈ 0.709 µg/mL) | 0.5 µM (≈ 0.177 µg/mL) | 4 µM (≈ 1.42 µg/mL) |  |  | 4 µM (≈ 1.42 µg/mL) |  |
| O=c1oc2ccc(Br)cc2c(=O)n1Cc1ccc(Cl)c(Cl)c1 | Toxic | 32 µM (≈ 12.8 µg/mL) | 32 µM (≈ 12.8 µg/mL) | 62.5 µM (≈ 25.1 µg/mL) | 62.5 µM (≈ 25.1 µg/mL) | 32 µM (≈ 12.8 µg/mL) | 32 µM (≈ 12.8 µg/mL) | 62.5 µM (≈ 25.1 µg/mL) | Toxic | Toxic | 62.5 µM (≈ 25.1 µg/mL) |  |
| O=c1oc2ccccc2c(=S)n1Cc1ccc(Cl)c(Cl)c1 | Toxic | 1 µM (≈ 0.338 µg/mL) | 1 µM (≈ 0.338 µg/mL) | 2 µM (≈ 0.676 µg/mL) | 4 µM (≈ 1.35 µg/mL) | 1 µM (≈ 0.338 µg/mL) | 1 µM (≈ 0.338 µg/mL) | 2 µM (≈ 0.676 µg/mL) | Toxic | Toxic | 4 µM (≈ 1.35 µg/mL) |  |
| O=c1oc2ccc(Cl)cc2c(=O)n1Cc1ccc(Cl)c(Cl)c1 | Toxic | 32 µM (≈ 11.4 µg/mL) | 16 µM (≈ 5.71 µg/mL) | 62.5 µM (≈ 22.3 µg/mL) | 62.5 µM (≈ 22.3 µg/mL) | 16 µM (≈ 5.71 µg/mL) | 16 µM (≈ 5.71 µg/mL) | 62.5 µM (≈ 22.3 µg/mL) | Toxic | Toxic | 62.5 µM (≈ 22.3 µg/mL) |  |
| O=c1oc2ccccc2c(=S)n1Cc1ccccc1 | Toxic | 8 µM (≈ 2.15 µg/mL) | 1 µM (≈ 0.269 µg/mL) | 4 µM (≈ 1.08 µg/mL) | 8 µM (≈ 2.15 µg/mL) | 2 µM (≈ 0.539 µg/mL) | 8 µM (≈ 2.15 µg/mL) | 4 µM (≈ 1.08 µg/mL) | Toxic | Toxic | 8 µM (≈ 2.15 µg/mL) |  |
| O=c1oc2ccccc2c(=O)n1Cc1ccc(Cl)c(Cl)c1 | Toxic | 32 µM (≈ 10.3 µg/mL) | 32 µM (≈ 10.3 µg/mL) | 62.5 µM (≈ 20.1 µg/mL) | 62.5 µM (≈ 20.1 µg/mL) | 32 µM (≈ 10.3 µg/mL) | 32 µM (≈ 10.3 µg/mL) | 62.5 µM (≈ 20.1 µg/mL) | Toxic | Toxic | 62.5 µM (≈ 20.1 µg/mL) |  |
| S=c1oc2ccc(Cl)cc2c(=S)n1Cc1ccc(Cl)c(Cl)c1 |  | 32 µM (≈ 12.4 µg/mL) | 4 µM (≈ 1.55 µg/mL) | 32 µM (≈ 12.4 µg/mL) | 32 µM (≈ 12.4 µg/mL) | 8 µM (≈ 3.11 µg/mL) | 16 µM (≈ 6.22 µg/mL) | 32 µM (≈ 12.4 µg/mL) |  |  | 32 µM (≈ 12.4 µg/mL) |  |
| S=c1oc2c(Cl)cc(Cl)cc2c(=S)n1Cc1ccc(Cl)c(Cl)c1 |  | 62.5 µM (≈ 26.4 µg/mL) | 32 µM (≈ 13.5 µg/mL) | 62.5 µM (≈ 26.4 µg/mL) | 62.5 µM (≈ 26.4 µg/mL) | 32 µM (≈ 13.5 µg/mL) | 62.5 µM (≈ 26.4 µg/mL) | 62.5 µM (≈ 26.4 µg/mL) |  |  | 62.5 µM (≈ 26.4 µg/mL) |  |
| Cc1ccc2oc(=O)n(Cc3ccccc3)c(=S)c2c1 | Toxic | 2 µM (≈ 0.567 µg/mL) | 1 µM (≈ 0.283 µg/mL) | 1 µM (≈ 0.283 µg/mL) | 2 µM (≈ 0.567 µg/mL) | 1 µM (≈ 0.283 µg/mL) | 2 µM (≈ 0.567 µg/mL) | 1 µM (≈ 0.283 µg/mL) | Toxic | Toxic | 2 µM (≈ 0.567 µg/mL) |  |
| O=c1oc2ccc(Cl)cc2c(=O)n1Cc1ccc(F)cc1 | Toxic | 32 µM (≈ 9.78 µg/mL) | 32 µM (≈ 9.78 µg/mL) |  | 62.5 µM (≈ 19.1 µg/mL) | 32 µM (≈ 9.78 µg/mL) | 32 µM (≈ 9.78 µg/mL) | 62.5 µM (≈ 19.1 µg/mL) | Toxic | Toxic | 125 µM (≈ 38.2 µg/mL) | Toxic |
| CO[C@H]1/C=C/O[C@@]2(C)Oc3c(C)c(O)c4c(O)c(c(/C=N/N5CCN(C)CC5)c(O)c4c3C2=O)NC(=O)/C(C)=C\C=C\[C@H](C)[C@H](O)[C@@H](C)[C@@H](O)[C@@H](C)[C@H](OC(C)=O)[C@@H]1C [RIFAMPIN] |  | 65 µM (≈ 53.5 µg/mL) | 0.25 µM (≈ 0.206 µg/mL) | 0.125 µM (≈ 0.103 µg/mL) | 0.25 µM (≈ 0.206 µg/mL) | 0.5 µM (≈ 0.411 µg/mL) | 16 µM (≈ 13.2 µg/mL) | 0.25 µM (≈ 0.206 µg/mL) |  |  | 0.25 µM (≈ 0.206 µg/mL) |  |
| O=c1oc2c(Cl)cc(Cl)cc2c(=O)n1Cc1ccc(Cl)c(Cl)c1 | Toxic | 125 µM (≈ 48.9 µg/mL) | 62.5 µM (≈ 24.4 µg/mL) | 125 µM (≈ 48.9 µg/mL) | 125 µM (≈ 48.9 µg/mL) | 125 µM (≈ 48.9 µg/mL) | 125 µM (≈ 48.9 µg/mL) | 125 µM (≈ 48.9 µg/mL) | Toxic | Toxic | 125 µM (≈ 48.9 µg/mL) |  |

— ChEMBL document CHEMBL1177835, “A note to the biological activity of benzoxazine derivatives containing the thioxo group” (Eur J Med Chem, 2010)
